Experimental data as given in ChEMBL document CHEMBL5696442, “Discovery of type II inhibitors of TGFβ-activated kinase 1 (TAK1) and mitogen-activated protein kinase kinase kinase kinase 2 (MAP4K2)” (J Med Chem, 2015).
Calls of active or inactive are those of the source. The rule behind the calls is not given here.

How the values were obtained:
[1] = target: Myosin-IIIa (Homo sapiens) (UniProt Q8NEV4); test: Inhibition of MYO3A (unknown origin) at 1 uM by Ambit Kinomescan binding assay relative to control
Method in brief: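 In vitro ATP-site competition binding assay against a panel of over 420 kinases (KinomeScan), with compound tested at 10 or 1 μM.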

[2] = target: Casein kinase II subunit alpha' (Homo sapiens) (UniProt P19784); test: Inhibition of CSNK2A2 (unknown origin) at 1 uM by Ambit Kinomescan binding assay relative to control; values are per cent of control
[3] = system: Epidermal growth factor receptor (Homo sapiens), P00533 [L861Q]; test: Inhibition of EGFR L861Q mutant (unknown origin) at 1 uM by Ambit Kinomescan binding assay relative to control
[4] = target: T1, Acylglycerol kinase, mitochondrial (Homo sapiens) (UniProt Q53H12); test: Inhibition of AGK ATP labeling site in human A-375 cells at 0.05 uM by KiNativ Profiling analysis relative to control; type: cell-based
T1 sequence (whole entry): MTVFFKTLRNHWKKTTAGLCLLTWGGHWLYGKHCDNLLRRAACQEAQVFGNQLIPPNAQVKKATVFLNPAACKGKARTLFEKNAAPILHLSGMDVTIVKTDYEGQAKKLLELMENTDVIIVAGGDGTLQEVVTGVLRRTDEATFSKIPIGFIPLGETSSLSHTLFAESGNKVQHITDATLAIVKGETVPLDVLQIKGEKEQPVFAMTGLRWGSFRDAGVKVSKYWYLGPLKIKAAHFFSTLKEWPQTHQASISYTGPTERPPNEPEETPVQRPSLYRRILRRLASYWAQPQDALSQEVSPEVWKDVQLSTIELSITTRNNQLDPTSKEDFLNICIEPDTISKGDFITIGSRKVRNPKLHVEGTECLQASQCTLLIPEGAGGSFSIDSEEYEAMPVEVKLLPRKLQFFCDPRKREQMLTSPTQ

[5] = target: Cyclin-dependent kinase 17 (Homo sapiens) (UniProt Q00537); test: Inhibition of PCTAIRE2 Lys1 labeling site harbouring SKLTENLVALKEIRLEHEEGAPCTAIR in human A-375 cells at 0.05 uM by KiNativ Profiling analysis relative to control; type: cell-based
[6] = target: Mitogen-activated protein kinase kinase kinase 4 (Homo sapiens) (UniProt Q9Y6R4); test: Inhibition of MAP3K4 K2 labeling site in human Huh-7 cells at 10 uM by KiNativ Profiling analysis relative to control; type: cell-based
[7] = target: Mitogen-activated protein kinase kinase kinase 9 (Homo sapiens) (UniProt P80192); test: Inhibition of MLK1 (unknown origin) at 10 uM by Ambit Kinomescan binding assay
[8] = system: Epidermal growth factor receptor (Homo sapiens), P00533 [UNDEFINED MUTATION]; test: Inhibition of EGFR L747-E749del/A750P mutant (unknown origin) at 10 uM by Ambit Kinomescan binding assay relative to control
[9] = target: Serine/threonine-protein kinase SMG1 (Homo sapiens) (UniProt Q96Q15); test: Inhibition of SMG1 ATP labeling site harbouring DTVTIHSVGGTITILPTKTKPK in human A-375 cells at 0.05 uM by KiNativ Profiling analysis relative to control; type: cell-based
[10] = target: Microtubule-associated serine/threonine-protein kinase 1 (Homo sapiens) (UniProt Q9Y2H9); test: Inhibition of MAST1 Lys2 labeling site in human A-375 cells at 5 uM by KiNativ Profiling analysis relative to control
MEF = test: Inhibition of IL-1alpha induced JNK1/2 phosphorylation level in mouse MEF cells preincubated for 1 hr followed by IL-1 alpha stimulation and measured after 30 mins by Western blot analysis; type: functional, cell-based; settings: dose 0.01-10 µM
[11] = target: Calcium/calmodulin-dependent protein kinase kinase 2 (Homo sapiens) (UniProt Q96RR4); test: Inhibition of CaMKK2 Lys1 labeling site in human A-375 cells at 0.5 uM by KiNativ Profiling analysis relative to control; type: cell-based
[12] = Inhibition of MARK2/3 K2 labeling site in human Huh-7 cells at 1 uM by KiNativ Profiling analysis relative to control; settings: condition cancer
[13] = target: Serine/threonine-protein kinase 26 (Homo sapiens) (UniProt Q9P289); test: Inhibition of MST4 Lys2 labeling site in human Huh-7 cells at 1 uM by KiNativ Profiling analysis relative to control; type: cell-based
[14] = target: Serine/threonine-protein kinase OSR1 (Homo sapiens) (UniProt O95747); test: Inhibition of OSR1 Lys2 labeling site in human Huh-7 cells at 1 uM by KiNativ Profiling analysis relative to control
[15] = target: Calcium/calmodulin-dependent protein kinase type II subunit delta (Homo sapiens) (UniProt Q13557); test: Inhibition of CaMK2d Lys1 labeling site harbouring IPTGQEYAAKIINTK in human Huh-7 cell lysate at 1 uM by KiNativ Profiling analysis relative to control; type: subcellular
[16] = target: Cyclin-dependent kinase 2 (Homo sapiens) (UniProt P24941); test: Inhibition of CDK2 Lys2 labeling site harbouring VLHRDLKPQNLLINTEGAIK in human Huh-7 cell lysate at 1 uM by KiNativ Profiling analysis relative to control; type: subcellular
[17] = target: Focal adhesion kinase 1 (Homo sapiens) (UniProt Q05397); test: Inhibition of FAK ACT labeling site in human Huh-7 cell lysate at 1 uM by KiNativ Profiling analysis relative to control; type: subcellular

Serine/threonine-protein kinase OSR1 (Homo sapiens), sequence (O95747 whole entry, looked up): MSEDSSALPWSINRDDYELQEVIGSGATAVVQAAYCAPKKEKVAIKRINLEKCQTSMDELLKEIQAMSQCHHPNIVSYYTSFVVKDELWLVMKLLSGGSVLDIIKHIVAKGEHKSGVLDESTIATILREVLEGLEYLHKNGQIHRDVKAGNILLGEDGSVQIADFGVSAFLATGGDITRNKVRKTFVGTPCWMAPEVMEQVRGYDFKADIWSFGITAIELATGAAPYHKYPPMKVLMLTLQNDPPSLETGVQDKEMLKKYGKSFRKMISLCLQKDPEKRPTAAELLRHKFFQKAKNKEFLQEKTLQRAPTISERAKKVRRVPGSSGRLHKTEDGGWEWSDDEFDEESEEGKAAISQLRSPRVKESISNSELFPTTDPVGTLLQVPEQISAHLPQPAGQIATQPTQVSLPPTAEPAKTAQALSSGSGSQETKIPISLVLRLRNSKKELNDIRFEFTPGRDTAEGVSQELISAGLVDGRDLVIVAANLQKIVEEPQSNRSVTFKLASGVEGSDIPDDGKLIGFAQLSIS
Microtubule-associated serine/threonine-protein kinase 1 (Homo sapiens), sequence (Q9Y2H9 whole entry, looked up): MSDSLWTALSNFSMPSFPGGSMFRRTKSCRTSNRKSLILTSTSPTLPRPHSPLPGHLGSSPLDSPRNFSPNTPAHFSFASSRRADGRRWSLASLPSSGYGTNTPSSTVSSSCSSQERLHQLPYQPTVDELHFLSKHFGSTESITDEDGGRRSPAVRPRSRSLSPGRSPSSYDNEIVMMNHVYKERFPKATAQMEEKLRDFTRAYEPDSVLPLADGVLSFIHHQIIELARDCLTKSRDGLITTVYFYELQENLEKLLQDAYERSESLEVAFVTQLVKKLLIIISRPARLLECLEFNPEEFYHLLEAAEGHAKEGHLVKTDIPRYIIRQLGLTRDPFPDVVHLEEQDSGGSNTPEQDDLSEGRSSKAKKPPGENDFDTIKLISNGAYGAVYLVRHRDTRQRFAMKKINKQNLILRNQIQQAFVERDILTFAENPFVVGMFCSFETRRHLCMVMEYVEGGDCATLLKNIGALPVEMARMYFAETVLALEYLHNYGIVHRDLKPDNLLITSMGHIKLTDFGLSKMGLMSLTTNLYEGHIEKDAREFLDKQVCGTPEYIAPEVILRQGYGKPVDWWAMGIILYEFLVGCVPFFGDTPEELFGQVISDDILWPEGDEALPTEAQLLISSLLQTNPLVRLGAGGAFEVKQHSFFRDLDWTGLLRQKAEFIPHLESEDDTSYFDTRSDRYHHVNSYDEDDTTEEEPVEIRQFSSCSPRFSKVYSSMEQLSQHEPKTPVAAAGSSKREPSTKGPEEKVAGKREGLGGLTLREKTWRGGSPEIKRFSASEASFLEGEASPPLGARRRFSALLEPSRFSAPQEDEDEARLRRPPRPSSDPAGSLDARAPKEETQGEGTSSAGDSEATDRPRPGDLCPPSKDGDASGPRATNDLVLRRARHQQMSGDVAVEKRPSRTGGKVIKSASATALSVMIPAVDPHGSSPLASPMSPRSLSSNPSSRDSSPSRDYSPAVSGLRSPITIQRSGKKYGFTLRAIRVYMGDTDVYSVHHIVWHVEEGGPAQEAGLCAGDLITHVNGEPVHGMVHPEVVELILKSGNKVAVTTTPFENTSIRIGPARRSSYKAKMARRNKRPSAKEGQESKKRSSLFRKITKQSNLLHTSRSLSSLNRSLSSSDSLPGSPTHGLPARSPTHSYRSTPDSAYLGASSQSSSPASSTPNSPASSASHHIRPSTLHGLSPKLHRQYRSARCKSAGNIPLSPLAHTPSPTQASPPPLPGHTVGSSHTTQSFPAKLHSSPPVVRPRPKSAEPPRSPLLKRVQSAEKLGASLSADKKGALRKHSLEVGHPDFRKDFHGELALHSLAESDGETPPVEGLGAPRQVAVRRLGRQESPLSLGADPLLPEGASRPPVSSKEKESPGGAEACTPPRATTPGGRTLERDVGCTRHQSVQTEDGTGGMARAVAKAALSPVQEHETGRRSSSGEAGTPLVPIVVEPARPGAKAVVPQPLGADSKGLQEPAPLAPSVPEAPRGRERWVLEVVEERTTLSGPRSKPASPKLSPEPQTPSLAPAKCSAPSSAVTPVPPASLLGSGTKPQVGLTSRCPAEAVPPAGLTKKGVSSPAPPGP
Epidermal growth factor receptor (Homo sapiens), P00533 [L861Q], sequence (P00533 whole entry L861Q): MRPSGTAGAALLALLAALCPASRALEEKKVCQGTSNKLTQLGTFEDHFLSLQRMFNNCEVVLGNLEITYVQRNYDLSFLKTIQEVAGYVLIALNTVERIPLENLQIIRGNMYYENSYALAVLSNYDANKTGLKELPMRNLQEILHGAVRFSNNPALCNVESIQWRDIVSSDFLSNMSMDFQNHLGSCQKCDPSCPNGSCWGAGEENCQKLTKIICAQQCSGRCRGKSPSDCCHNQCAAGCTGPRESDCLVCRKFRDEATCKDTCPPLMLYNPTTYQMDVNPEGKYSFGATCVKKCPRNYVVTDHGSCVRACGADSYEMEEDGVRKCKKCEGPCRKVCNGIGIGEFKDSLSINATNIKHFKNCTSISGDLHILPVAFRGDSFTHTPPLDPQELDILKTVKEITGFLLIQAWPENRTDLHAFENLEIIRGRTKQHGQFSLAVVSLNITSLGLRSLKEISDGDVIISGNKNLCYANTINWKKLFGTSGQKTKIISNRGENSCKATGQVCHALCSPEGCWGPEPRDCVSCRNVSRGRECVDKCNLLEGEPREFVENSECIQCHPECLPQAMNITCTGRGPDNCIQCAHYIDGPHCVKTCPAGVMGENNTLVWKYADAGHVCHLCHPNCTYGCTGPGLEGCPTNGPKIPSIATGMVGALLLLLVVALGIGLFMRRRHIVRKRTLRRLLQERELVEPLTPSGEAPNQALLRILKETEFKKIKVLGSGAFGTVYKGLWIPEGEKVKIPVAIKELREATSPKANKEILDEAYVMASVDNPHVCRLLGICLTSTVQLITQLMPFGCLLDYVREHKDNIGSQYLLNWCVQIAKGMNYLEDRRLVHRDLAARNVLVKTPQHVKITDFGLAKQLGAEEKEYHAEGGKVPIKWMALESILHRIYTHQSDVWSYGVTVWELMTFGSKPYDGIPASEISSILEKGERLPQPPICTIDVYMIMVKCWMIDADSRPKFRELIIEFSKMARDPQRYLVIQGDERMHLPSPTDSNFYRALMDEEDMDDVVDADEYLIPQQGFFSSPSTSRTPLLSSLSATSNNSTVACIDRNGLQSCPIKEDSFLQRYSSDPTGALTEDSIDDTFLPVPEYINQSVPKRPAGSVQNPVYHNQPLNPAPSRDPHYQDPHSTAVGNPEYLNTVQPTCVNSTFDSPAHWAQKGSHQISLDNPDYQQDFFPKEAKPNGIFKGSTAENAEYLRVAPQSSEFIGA
Casein kinase II subunit alpha' (Homo sapiens), sequence (P19784 whole entry, looked up): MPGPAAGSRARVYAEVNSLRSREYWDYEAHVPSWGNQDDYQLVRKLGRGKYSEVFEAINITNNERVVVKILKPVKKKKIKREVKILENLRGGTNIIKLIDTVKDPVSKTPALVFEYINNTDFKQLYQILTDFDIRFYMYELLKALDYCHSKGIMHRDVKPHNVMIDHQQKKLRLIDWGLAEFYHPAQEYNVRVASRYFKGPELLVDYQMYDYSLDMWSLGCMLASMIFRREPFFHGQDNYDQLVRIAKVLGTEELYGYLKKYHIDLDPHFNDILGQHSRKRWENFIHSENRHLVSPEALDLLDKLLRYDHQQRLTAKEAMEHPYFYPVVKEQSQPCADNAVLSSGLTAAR
Epidermal growth factor receptor (Homo sapiens), P00533 [UNDEFINED MUTATION], sequence (P00533 whole entry, looked up, stated change not applied): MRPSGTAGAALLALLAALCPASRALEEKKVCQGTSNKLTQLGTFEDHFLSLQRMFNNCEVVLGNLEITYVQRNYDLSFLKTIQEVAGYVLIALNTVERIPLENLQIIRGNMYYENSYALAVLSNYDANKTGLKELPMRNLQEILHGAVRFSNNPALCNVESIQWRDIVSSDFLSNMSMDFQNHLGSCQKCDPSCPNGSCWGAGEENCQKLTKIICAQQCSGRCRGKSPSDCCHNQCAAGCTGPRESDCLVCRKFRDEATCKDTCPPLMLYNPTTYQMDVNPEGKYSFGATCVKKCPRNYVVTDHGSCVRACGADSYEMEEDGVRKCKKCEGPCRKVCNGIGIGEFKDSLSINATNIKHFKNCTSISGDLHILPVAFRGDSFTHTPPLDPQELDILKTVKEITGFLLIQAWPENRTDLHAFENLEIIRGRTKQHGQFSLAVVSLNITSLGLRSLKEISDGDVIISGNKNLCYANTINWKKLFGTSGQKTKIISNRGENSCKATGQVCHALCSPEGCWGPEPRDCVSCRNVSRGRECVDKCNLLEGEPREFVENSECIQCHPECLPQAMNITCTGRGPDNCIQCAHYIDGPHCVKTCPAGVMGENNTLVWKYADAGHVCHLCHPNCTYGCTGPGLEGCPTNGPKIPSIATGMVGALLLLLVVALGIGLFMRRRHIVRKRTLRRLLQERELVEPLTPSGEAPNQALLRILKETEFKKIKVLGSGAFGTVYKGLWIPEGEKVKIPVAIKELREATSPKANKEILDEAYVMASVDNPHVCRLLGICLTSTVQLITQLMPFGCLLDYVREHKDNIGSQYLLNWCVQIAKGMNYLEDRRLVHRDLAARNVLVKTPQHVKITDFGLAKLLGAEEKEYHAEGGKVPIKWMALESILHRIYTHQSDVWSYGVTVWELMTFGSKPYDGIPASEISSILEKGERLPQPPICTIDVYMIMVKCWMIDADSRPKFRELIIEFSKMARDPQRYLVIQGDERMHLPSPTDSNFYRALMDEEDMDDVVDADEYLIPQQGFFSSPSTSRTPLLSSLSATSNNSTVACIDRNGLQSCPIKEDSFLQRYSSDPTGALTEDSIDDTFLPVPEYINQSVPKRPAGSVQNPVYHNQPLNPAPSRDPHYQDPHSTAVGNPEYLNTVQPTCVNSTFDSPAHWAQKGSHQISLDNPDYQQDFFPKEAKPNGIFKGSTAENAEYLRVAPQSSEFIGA

Compound `CCN1CCN(Cc2ccc(NC(=O)c3ccc(C)c(/C=C/c4cnc5[nH]ccc5c4OC)c3)cc2C(F)(F)F)CC1` has an inhibition [1] of 84%, a residual activity [2] of 77% and an inhibition [3] of 0.25%. It also gave an inhibition [4] of 16.8% and an inhibition [5] of 2.7%.

In the case of `CCN1CCN(Cc2ccc(NC(=O)c3ccc(C)c(Oc4ccnc5[nH]ccc45)c3)cc2C(F)(F)F)CC1`, the inhibition [6] is reported as 5.2%, the inhibition [7] is reported as “inactive” and the inhibition [8] is reported as 1.5%. For the same compound, the inhibition [9] was 2.3%, the inhibition [10] was -6.1% and the inhibition (MEF) was “Dose-Dependent Effect”. For the same compound, the inhibition [11] was 6.3% and the inhibition at 1 µM [12] was -5.3%.

Compound `CNc1cc(Oc2cc(C(=O)Nc3cc(N4CCN(C)CC4)cc(C(F)(F)F)c3)ccc2C)ncn1` has an inhibition [13] of 25.2%, an inhibition [14] of 57.3% and an inhibition [15] of 1.4%. It also gave an inhibition [16] of 16.1% and an inhibition [17] of 16%.
